Published values gathered from unrelated publications.
Compare with care: the assays were run in different laboratories.
DYRK3: Dual specificity tyrosine-phosphorylation-regulated kinase 3 (DYRK3, Homo sapiens, UniProt O43781)
PTGS2: Prostaglandin G/H synthase 2 (PTGS2, Homo sapiens, UniProt P35354)
BRDT BD1: Bromodomain testis-specific protein, BD1 (BRDT, Homo sapiens, UniProt Q58F21)

| SMILES | target | effect on | action | method | concentration | measurement | result |
| --- | --- | --- | --- | --- | --- | --- | --- |
| O=C(O)c1ccc2c(c1)nc(NCCc1ccccc1)c1ccncc12 | DYRK3 | enzyme activity | inhibitor | radiometric | 1 µM | remaining activity | 3% |
| Cc1cnc(Nc2ccc(OCCN3CCCC3)cc2)nc1Nc1cccc(S(=O)(=O)NC(C)(C)C)c1 | CREB-binding protein (CREBBP, Homo sapiens, UniProt Q92793) | thermal stability | – | DSF | 10 µM | ΔTm | 2.06 °C |
| O=C(O)c1ccc2c(c1)nc(Nc1cccc(F)c1)c1ncncc12 | Homeodomain-interacting protein kinase 2 (HIPK2, Homo sapiens, UniProt Q9H2X6) | enzyme activity | inhibitor | radiometric | 1 µM | remaining activity | -1% |
| O=c1cc(-c2ccc(O)cc2)oc2cc(O)cc(O)c12 | PTGS2 | enzyme activity | inhibitor | – | 0.98 µg/mL | inhibition | 28.2% |
| NS(=O)(=O)c1ccc(Nc2nc(-c3ccc(F)cc3)c3ccccc3n2)cc1 | BRDT BD1 | binding | – | competition with immobilised ligand | 1 µM | remaining binding | 6% |
| O=C(O)c1ccc(O)cc1 | PTGS2 | enzyme activity | inhibitor | – | 15.63 µg/mL | inhibition | 100% |
| O=C(O)c1ccc2c(c1)nc(Nc1cccc(F)c1)c1ccncc12 | DYRK3 | enzyme activity | inhibitor | radiometric | 1 µM | remaining activity | 0% |
| Cc1cc2c(cc1N1C(=O)c3cccc4c(Cl)ccc(c34)C1=O)n(C)c(=O)n2C | BRDT BD1 | thermal stability | – | DSF | 10 µM | ΔTm | -1 °C |
| Oc1ccc(-c2nc(-c3ccncc3)c(-c3ccc(F)cc3)[nH]2)cc1 | Transcription intermediary factor 1-beta (TRIM28, Homo sapiens, UniProt Q13263) | thermal stability | – | DSF | 10 µM | ΔTm | -0.03 °C |
| COc1ccc(-c2cc(=O)c3c(O)cc(O[C@@H]4O[C@H](CO)[C@@H](O)[C@H](O)[C@H]4O)cc3o2)cc1O | PTGS2 | enzyme activity | inhibitor | – | 3.9 µg/mL | inhibition | 100% |
